Experimental data as given in ChEMBL document CHEMBL4689842, “EUbOPEN Chemogenomics Library wave 1” (2021).

System: U2OS
Assay: Multiplex assay against U2OS
Assay type: toxicity, cell-based
Details: human
Summary of the method: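 Values for tubulin, mitochondrial-mass and membrane-permeability phenotypes are per cents of cells with healthy nuclei. These cells were identified by CellPathfinder machine-learning gating of live cells that had been stained at seeding with Hoechst33342, BioTracker Green Microtubule Cytoskeleton Dye, MitoTracker Red and Annexin V Alexa Fluor 680 and imaged on a CQ1 microscope at 37°C and 5% CO2 after compound addition. The gating first set Hoechst high-intensity objects apart from normal cells, then split normal cells into healthy, pyknosed or fragmented nuclei, and pyknosed cells into mitotic or apoptotic.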

[1] = 12 h, 1 µM, compound concentration 1 uM, replicate 1
[2] = 12 h, 1 µM, compound concentration 1 uM, replicate 2
[3] = 12 h, 10 µM, compound concentration 10 uM, replicate 1
[4] = 12 h, 10 µM, compound concentration 10 uM, replicate 2
[5] = 24 h, 1 µM, compound concentration 1 uM, replicate 1
[6] = 24 h, 1 µM, compound concentration 1 uM, replicate 2
[7] = 24 h, 10 µM, compound concentration 10 uM, replicate 1
[8] = 24 h, 10 µM, compound concentration 10 uM, replicate 2
[9] = 48 h, 1 µM, compound concentration 1 uM, replicate 1
[10] = 48 h, 1 µM, compound concentration 1 uM, replicate 2
[11] = 48 h, 10 µM, compound concentration 10 uM, replicate 1
[12] = 48 h, 10 µM, compound concentration 10 uM, replicate 2

Structure (SMILES): CCCn1c(=O)c2[nH]c(-c3cnn(Cc4cccc(C(F)(F)F)c4)c3)nc2n(CC)c1=O [GS 6201]
- Population Apoptotic (%) [1]: 28%
- Population Fragmented Nuclei (%) [1]: 8%
- Population Healthy Nuclei (%) [1]: 78%
- Population Hoechst High Intensity Objects (%) [1]: 9%
- Population Membrane Permeable-Phenotype (%) [1]: 14%
- Population Mitochondria Different-Phenotype (%) [1]: 5%
- Population Mitotic Cells (%) [1]: 71%
- Population Normal (%) [1]: 90%
- Population Pyknosed Nuclei (%) [1]: 13%
- Population Tubulin-Different-Phenotype (%) [1]: 14%
- Total Cell Count [1]: 1120
- Population Apoptotic (%) [2]: 42%
- Population Fragmented Nuclei (%) [2]: 4%
- Population Healthy Nuclei (%) [2]: 88%
- Population Hoechst High Intensity Objects (%) [2]: 2%
- Population Membrane Permeable-Phenotype (%) [2]: 8%
- Population Mitochondria Different-Phenotype (%) [2]: 9%
- Population Mitotic Cells (%) [2]: 57%
- Population Normal (%) [2]: 97%
- Population Pyknosed Nuclei (%) [2]: 7%
- Population Tubulin-Different-Phenotype (%) [2]: 28%
- Total Cell Count [2]: 75
- Population Apoptotic (%) [3]: 35%
- Population Fragmented Nuclei (%) [3]: 34%
- Population Healthy Nuclei (%) [3]: 52%
- Population Hoechst High Intensity Objects (%) [3]: 19%
- Population Membrane Permeable-Phenotype (%) [3]: 51%
- Population Mitochondria Different-Phenotype (%) [3]: 31%
- Population Mitotic Cells (%) [3]: 64%
- Population Normal (%) [3]: 80%
- Population Pyknosed Nuclei (%) [3]: 12%
- Population Tubulin-Different-Phenotype (%) [3]: 82%
- Total Cell Count [3]: 118
- Population Apoptotic (%) [4]: 50%
- Population Fragmented Nuclei (%) [4]: 17%
- Population Healthy Nuclei (%) [4]: 77%
- Population Hoechst High Intensity Objects (%) [4]: 5%
- Population Membrane Permeable-Phenotype (%) [4]: 3%
- Population Mitochondria Different-Phenotype (%) [4]: 20%
- Population Mitotic Cells (%) [4]: 50%
- Population Normal (%) [4]: 94%
- Population Pyknosed Nuclei (%) [4]: 4%
- Population Tubulin-Different-Phenotype (%) [4]: 10%
- Total Cell Count [4]: 98
- Population Apoptotic (%) [5]: 27%
- Population Fragmented Nuclei (%) [5]: 8%
- Population Healthy Nuclei (%) [5]: 82%
- Population Hoechst High Intensity Objects (%) [5]: 7%
- Population Membrane Permeable-Phenotype (%) [5]: 7%
- Population Mitochondria Different-Phenotype (%) [5]: 7%
- Population Mitotic Cells (%) [5]: 72%
- Population Normal (%) [5]: 92%
- Population Pyknosed Nuclei (%) [5]: 8%
- Population Tubulin-Different-Phenotype (%) [5]: 8%
- Total Cell Count [5]: 2066
- Population Apoptotic (%) [6]: 50%
- Population Fragmented Nuclei (%) [6]: 5%
- Population Healthy Nuclei (%) [6]: 90%
- Population Hoechst High Intensity Objects (%) [6]: 4%
- Population Membrane Permeable-Phenotype (%) [6]: 2%
- Population Mitochondria Different-Phenotype (%) [6]: 10%
- Population Mitotic Cells (%) [6]: 50%
- Population Normal (%) [6]: 95%
- Population Pyknosed Nuclei (%) [6]: 4%
- Population Tubulin-Different-Phenotype (%) [6]: 30%
- Total Cell Count [6]: 81
- Population Apoptotic (%) [7]: 64%
- Population Fragmented Nuclei (%) [7]: 44%
- Population Healthy Nuclei (%) [7]: 41%
- Population Hoechst High Intensity Objects (%) [7]: 16%
- Population Membrane Permeable-Phenotype (%) [7]: 47%
- Population Mitochondria Different-Phenotype (%) [7]: 31%
- Population Mitotic Cells (%) [7]: 35%
- Population Normal (%) [7]: 83%
- Population Pyknosed Nuclei (%) [7]: 14%
- Population Tubulin-Different-Phenotype (%) [7]: 58%
- Total Cell Count [7]: 133
- Population Apoptotic (%) [8]: 50%
- Population Fragmented Nuclei (%) [8]: 17%
- Population Healthy Nuclei (%) [8]: 72%
- Population Hoechst High Intensity Objects (%) [8]: 3%
- Population Membrane Permeable-Phenotype (%) [8]: 5%
- Population Mitochondria Different-Phenotype (%) [8]: 11%
- Population Mitotic Cells (%) [8]: 50%
- Population Normal (%) [8]: 96%
- Population Pyknosed Nuclei (%) [8]: 10%
- Population Tubulin-Different-Phenotype (%) [8]: 9%
- Total Cell Count [8]: 139
- Population Apoptotic (%) [9]: 44%
- Population Fragmented Nuclei (%) [9]: 8%
- Population Healthy Nuclei (%) [9]: 82%
- Population Hoechst High Intensity Objects (%) [9]: 1%
- Population Membrane Permeable-Phenotype (%) [9]: 3%
- Population Mitochondria Different-Phenotype (%) [9]: 11%
- Population Mitotic Cells (%) [9]: 55%
- Population Normal (%) [9]: 98%
- Population Pyknosed Nuclei (%) [9]: 9%
- Population Tubulin-Different-Phenotype (%) [9]: 7%
- Total Cell Count [9]: 2377
- Population Apoptotic (%) [10]: 41%
- Population Fragmented Nuclei (%) [10]: 2%
- Population Healthy Nuclei (%) [10]: 91%
- Population Membrane Permeable-Phenotype (%) [10]: 1%
- Population Mitochondria Different-Phenotype (%) [10]: 13%
- Population Mitotic Cells (%) [10]: 58%
- Population Pyknosed Nuclei (%) [10]: 5%
- Population Tubulin-Different-Phenotype (%) [10]: 35%
- Total Cell Count [10]: 110
- Population Apoptotic (%) [11]: 67%
- Population Fragmented Nuclei (%) [11]: 51%
- Population Healthy Nuclei (%) [11]: 34%
- Population Hoechst High Intensity Objects (%) [11]: 13%
- Population Membrane Permeable-Phenotype (%) [11]: 50%
- Population Mitochondria Different-Phenotype (%) [11]: 29%
- Population Mitotic Cells (%) [11]: 32%
- Population Normal (%) [11]: 86%
- Population Pyknosed Nuclei (%) [11]: 13%
- Population Tubulin-Different-Phenotype (%) [11]: 47%
- Total Cell Count [11]: 198
- Population Apoptotic (%) [12]: 22%
- Population Fragmented Nuclei (%) [12]: 12%
- Population Healthy Nuclei (%) [12]: 80%
- Population Hoechst High Intensity Objects (%) [12]: 2%
- Population Membrane Permeable-Phenotype (%) [12]: 9%
- Population Mitochondria Different-Phenotype (%) [12]: 13%
- Population Mitotic Cells (%) [12]: 77%
- Population Normal (%) [12]: 97%
- Population Pyknosed Nuclei (%) [12]: 6%
- Population Tubulin-Different-Phenotype (%) [12]: 13%
- Total Cell Count [12]: 214

Structure (SMILES): CCn1cc(-c2ccnc3[nH]c(-c4cccc(CN(C)C)c4)cc23)c(-c2ccc(NC(=O)N(C)C)cc2)n1 [GSK-1070916]
- Population Apoptotic (%) [1]: 25%
- Population Fragmented Nuclei (%) [1]: 4%
- Population Healthy Nuclei (%) [1]: 91%
- Population Hoechst High Intensity Objects (%) [1]: 2%
- Population Membrane Permeable-Phenotype (%) [1]: 28%
- Population Mitochondria Different-Phenotype (%) [1]: 17%
- Population Mitotic Cells (%) [1]: 75%
- Population Normal (%) [1]: 97%
- Population Pyknosed Nuclei (%) [1]: 3%
- Population Tubulin-Different-Phenotype (%) [1]: 24%
- Total Cell Count [1]: 141
- Population Apoptotic (%) [2]: 100%
- Population Fragmented Nuclei (%) [2]: 12%
- Population Healthy Nuclei (%) [2]: 86%
- Population Hoechst High Intensity Objects (%) [2]: 14%
- Population Membrane Permeable-Phenotype (%) [2]: 30%
- Population Mitochondria Different-Phenotype (%) [2]: 35%
- Population Mitotic Cells (%) [2]: 0%
- Population Normal (%) [2]: 85%
- Population Pyknosed Nuclei (%) [2]: 1%
- Population Tubulin-Different-Phenotype (%) [2]: 26%
- Total Cell Count [2]: 97
- Population Apoptotic (%) [3]: 50%
- Population Fragmented Nuclei (%) [3]: 12%
- Population Healthy Nuclei (%) [3]: 62%
- Population Hoechst High Intensity Objects (%) [3]: 9%
- Population Membrane Permeable-Phenotype (%) [3]: 32%
- Population Mitochondria Different-Phenotype (%) [3]: 44%
- Population Mitotic Cells (%) [3]: 49%
- Population Normal (%) [3]: 90%
- Population Pyknosed Nuclei (%) [3]: 24%
- Population Tubulin-Different-Phenotype (%) [3]: 99%
- Total Cell Count [3]: 207
- Population Apoptotic (%) [4]: 48%
- Population Fragmented Nuclei (%) [4]: 24%
- Population Healthy Nuclei (%) [4]: 48%
- Population Hoechst High Intensity Objects (%) [4]: 16%
- Population Membrane Permeable-Phenotype (%) [4]: 37%
- Population Mitochondria Different-Phenotype (%) [4]: 67%
- Population Mitotic Cells (%) [4]: 51%
- Population Normal (%) [4]: 83%
- Population Pyknosed Nuclei (%) [4]: 27%
- Population Tubulin-Different-Phenotype (%) [4]: 100%
- Total Cell Count [4]: 76
- Population Apoptotic (%) [5]: 38%
- Population Fragmented Nuclei (%) [5]: 6%
- Population Healthy Nuclei (%) [5]: 81%
- Population Hoechst High Intensity Objects (%) [5]: 2%
- Population Membrane Permeable-Phenotype (%) [5]: 15%
- Population Mitochondria Different-Phenotype (%) [5]: 27%
- Population Mitotic Cells (%) [5]: 61%
- Population Normal (%) [5]: 97%
- Population Pyknosed Nuclei (%) [5]: 12%
- Population Tubulin-Different-Phenotype (%) [5]: 15%
- Total Cell Count [5]: 141
- Population Apoptotic (%) [6]: 40%
- Population Fragmented Nuclei (%) [6]: 8%
- Population Healthy Nuclei (%) [6]: 83%
- Population Hoechst High Intensity Objects (%) [6]: 18%
- Population Membrane Permeable-Phenotype (%) [6]: 22%
- Population Mitochondria Different-Phenotype (%) [6]: 63%
- Population Mitotic Cells (%) [6]: 60%
- Population Normal (%) [6]: 81%
- Population Pyknosed Nuclei (%) [6]: 8%
- Population Tubulin-Different-Phenotype (%) [6]: 18%
- Total Cell Count [6]: 92
- Population Apoptotic (%) [7]: 65%
- Population Fragmented Nuclei (%) [7]: 13%
- Population Healthy Nuclei (%) [7]: 45%
- Population Hoechst High Intensity Objects (%) [7]: 16%
- Population Membrane Permeable-Phenotype (%) [7]: 50%
- Population Mitochondria Different-Phenotype (%) [7]: 85%
- Population Mitotic Cells (%) [7]: 34%
- Population Normal (%) [7]: 83%
- Population Pyknosed Nuclei (%) [7]: 40%
- Population Tubulin-Different-Phenotype (%) [7]: 98%
- Total Cell Count [7]: 216
- Population Apoptotic (%) [8]: 64%
- Population Fragmented Nuclei (%) [8]: 17%
- Population Healthy Nuclei (%) [8]: 36%
- Population Hoechst High Intensity Objects (%) [8]: 18%
- Population Membrane Permeable-Phenotype (%) [8]: 63%
- Population Mitochondria Different-Phenotype (%) [8]: 87%
- Population Mitotic Cells (%) [8]: 35%
- Population Normal (%) [8]: 81%
- Population Pyknosed Nuclei (%) [8]: 45%
- Population Tubulin-Different-Phenotype (%) [8]: 100%
- Total Cell Count [8]: 72
